Experimental findings from the RNAGym collection of RNA variant scans (doi:10.1002/anie.201605470) are described below.

Sequences and labels used below:
B1: Osa-1-4 twister ribozyme (parent)
chain: CCGCCUAACACUGCCAAUGCCGGUCCCAAGCCCGGAUAAAAGUGGAGGGGGCGG

The variants in the series derive from B1. The series can be described thus: self-cleavage, relative activity (ratio to wild type); higher = more cleavage; co-transcriptional. The essentials: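 Relative activity is the fraction cleaved divided by that of the wild-type ribozyme. The library came from a DNA template for a 54-nucleotide Oryza sativa twister ribozyme, doped at the 48 positions downstream of the cleavage site with 97 % wild-type base and 1 % of each other base. After 2 h of in vitro transcription at 37 °C with co-transcriptional self-cleavage, the RNA was reverse-transcribed with a template-switching oligonucleotide, amplified by PCR and deep-sequenced, and reads with or without upstream sequence gave the cleavage status.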
Turning to CCGCCUAACACUGGCAAUGCCGGUCCCAAGCCCGGAUAAAAGUGGAGGGGGGGG [C14G C52G], the self-cleavage worked out at 0.13. As for CCGCCUAACACUGGCAAUGCCGGUCCCAAGCCCGGAUAAAAGUGGAGGGGGAGG [C14G C52A], the figure is 0.14. Next, CCGCCUAACACUGGCAAUGCCGGUCCCAAGCCCGGAUAAAAGUGGAGGGGGUGG [C14G C52U]: 0.18; CCGCCUAACACUAGCAAUGCCGGUCCCAAGCCCGGAUAAAAGUGGAGGGGGCGG [C14G G13A]: 0.07; CCGCCUAACACUCGCAAUGCCGGUCCCAAGCCCGGAUAAAAGUGGAGGGGGCGG [C14G G13C]: 0.01.

Regarding CCGCCUAACACUUGCAAUGCCGGUCCCAAGCCCGGAUAAAAGUGGAGGGGGCGG [C14G G13U], the self-cleavage came to 0.05. As for CCGCCUAACACUGGCAAUGCCGGUCCCAAGCCCGCAUAAAAGUGGAGGGGGCGG [C14G G35C], the figure is 0.04. As to CCGCCUAACACUGGCAAUGCCGGUCCCAAGCCCGUAUAAAAGUGGAGGGGGCGG [C14G G35U], the self-cleavage was 0.06. As for CCGCCUAACACUGGCAAUGCCGGUCCCAAGCCCGAAUAAAAGUGGAGGGGGCGG [C14G G35A], the figure is 0.07. For the variant CCGCCUAACACUGGCAAUGCCGCUCCCAAGCCCGGAUAAAAGUGGAGGGGGCGG [C14G G23C], the self-cleavage was determined as 0.04. For CCGCCUAACACUGGCAAUGCCGUUCCCAAGCCCGGAUAAAAGUGGAGGGGGCGG [C14G G23U], the self-cleavage amounted to 0.03. Next, CCGCCUAACACUGGCAAUGCCGAUCCCAAGCCCGGAUAAAAGUGGAGGGGGCGG [C14G G23A]: 0.08; CCGCCUAACACUGGUAAUGCCGGUCCCAAGCCCGGAUAAAAGUGGAGGGGGCGG [C14G C15U]: 0.06; CCGCCUAACACUGGCAAUGCCGGUGCCAAGCCCGGAUAAAAGUGGAGGGGGCGG [C14G C25G]: 0.07. Next, CCGCCUAACACUGGCAAUGCCGGUACCAAGCCCGGAUAAAAGUGGAGGGGGCGG [C14G C25A]: 0.03; CCGCCUAACACUGGCAAUGCCGGUUCCAAGCCCGGAUAAAAGUGGAGGGGGCGG [C14G C25U]: 0.12. Next, CCGCCUAACACUGGCAAUGCCGGUCCCAAACCCGGAUAAAAGUGGAGGGGGCGG [C14G G30A]: 0.07; CCGCCUAACACUGGCAAUGCCGGUCCCAACCCCGGAUAAAAGUGGAGGGGGCGG [C14G G30C]: 0.64; CCGCCUAACACUGGCAAUGCCGGUCCCAAUCCCGGAUAAAAGUGGAGGGGGCGG [C14G G30U]: 0.14. With CCGCCUAACACUGGCAAUGCCUGUCCCAAGCCCGGAUAAAAGUGGAGGGGGCGG [C14G G22U], the self-cleavage came out at 0.07. For the variant CCGCCUAACACUGGCAAUGCCCGUCCCAAGCCCGGAUAAAAGUGGAGGGGGCGG [C14G G22C], the self-cleavage is 0.07. As for CCGCCUAACACUGGCAAUGCCAGUCCCAAGCCCGGAUAAAAGUGGAGGGGGCGG [C14G G22A], the self-cleavage was found to be 0.07. As for CCGCCUAACACUGGCAAUGCAGGUCCCAAGCCCGGAUAAAAGUGGAGGGGGCGG [C14G C21A], the figure is 0.09; as for CCGCCUAACACUGGCAAUGCGGGUCCCAAGCCCGGAUAAAAGUGGAGGGGGCGG [C14G C21G], 0.05; as for CCGCCUAACACUGGCAAUGCUGGUCCCAAGCCCGGAUAAAAGUGGAGGGGGCGG [C14G C21U], 0.16.

On to CCGCCUAACACUGGCAAUGCCGGUCCCAAGCCCAGAUAAAAGUGGAGGGGGCGG [C14G G34A], for which the self-cleavage came to 0.13. Next, CCGCCUAACACUGGCAAUGCCGGUCCCAAGCCCUGAUAAAAGUGGAGGGGGCGG [C14G G34U]: 0.06; CCGCCUAACACUGGCAAUGCCGGUCCCAAGCCCCGAUAAAAGUGGAGGGGGCGG [C14G G34C]: 0.09; CCGCCUAACACUGGCAAUGCCGGUCCCAAGCCUGGAUAAAAGUGGAGGGGGCGG [C14G C33U]: 0.07. Regarding CCGCCUAACACUGGCAAUGCCGGUCCCAAGCCAGGAUAAAAGUGGAGGGGGCGG [C14G C33A], the self-cleavage amounted to 0.04. As for CCGCCUAACACUGGCAAUGCCGGUCCCAAGCCGGGAUAAAAGUGGAGGGGGCGG [C14G C33G], the figure is 0.05; as for CCGCCUAACACUGGCAAUGUCGGUCCCAAGCCCGGAUAAAAGUGGAGGGGGCGG [C14G C20U], 0.22. Next, CCGCCUAACACUGGCAAUGACGGUCCCAAGCCCGGAUAAAAGUGGAGGGGGCGG [C14G C20A]: 0.17; CCGCCUAACACUGGCAAUGGCGGUCCCAAGCCCGGAUAAAAGUGGAGGGGGCGG [C14G C20G]: 0.16. Regarding CCGCCUAACACUGGCAAUACCGGUCCCAAGCCCGGAUAAAAGUGGAGGGGGCGG [C14G G19A], the self-cleavage came to 0.24.

For the variant CCGCCUAACACUGGCAAUCCCGGUCCCAAGCCCGGAUAAAAGUGGAGGGGGCGG [C14G G19C], the self-cleavage is 0.04.

For the variant CCGCCUAACACUGGCAAUUCCGGUCCCAAGCCCGGAUAAAAGUGGAGGGGGCGG [C14G G19U], the self-cleavage stood at 0.08. Regarding CCGCCUAACACUGGCAAUGCCGGUCCUAAGCCCGGAUAAAAGUGGAGGGGGCGG [C14G C27U], the self-cleavage came to 0.07.

On to CCGCCUAACACUGGCAAUGCCGGUCCAAAGCCCGGAUAAAAGUGGAGGGGGCGG [C14G C27A], for which the self-cleavage was 0.03.

Take CCGCCUAACACUGGCAAUGCCGGUCCGAAGCCCGGAUAAAAGUGGAGGGGGCGG [C14G C27G]: the self-cleavage was 0.07.

Regarding CCGCCUAACACUGGCAAUGCCGGUCGCAAGCCCGGAUAAAAGUGGAGGGGGCGG [C14G C26G], the self-cleavage was determined as 0.07.

On to CCGCCUAACACUGGCAAUGCCGGUCUCAAGCCCGGAUAAAAGUGGAGGGGGCGG [C14G C26U], for which the self-cleavage was 0.07. Next, CCGCCUAACACUGGCAAUGCCGGUCACAAGCCCGGAUAAAAGUGGAGGGGGCGG [C14G C26A]: 0.03; CCGCCUAACACUGGCAAUGCCGGUCCCAAGGCCGGAUAAAAGUGGAGGGGGCGG [C14G C31G]: 0.15; CCGCCUAACACUGGCAAUGCCGGUCCCAAGUCCGGAUAAAAGUGGAGGGGGCGG [C14G C31U]: 0.05. CCGCCUAACACUGGCAAUGCCGGUCCCAAGACCGGAUAAAAGUGGAGGGGGCGG [C14G C31A]: the self-cleavage was 0.02. For the variant CCGCCUAACACUGGCAAUGCCGGUCCCAAGCACGGAUAAAAGUGGAGGGGGCGG [C14G C32A], the self-cleavage worked out at 0.03. Next, CCGCCUAACACUGGCAAUGCCGGUCCCAAGCUCGGAUAAAAGUGGAGGGGGCGG [C14G C32U]: 0.04. On to CCGCCUAACACUGGCAAUGCCGGUCCCAAGCGCGGAUAAAAGUGGAGGGGGCGG [C14G C32G], for which the self-cleavage is 0.08.
